Measurements taken from ChEMBL document CHEMBL2176883, “Aminopiperidine sulfonamide Cav2.2 channel inhibitors for the treatment of chronic pain” (J Med Chem, 2012).

Experiments:
[1] = Tmax in rat at 3 mg/kg; type: ADME, organism-based; design: dose 3 mg/kg; conditions: in vivo
Method in brief: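 Rat pharmacokinetics: 3 mg/kg po arm alongside 1 mg/kg iv; tmax from oral arm, half-life from iv dosing.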

Liver microsomes = test: Drug metabolism in human liver microsomes assessed as assessed as 3-trifluoromethylbenzenesulfonamide level level; type: ADME, Microsome
[2] = Drug metabolism in Sprague-Dawley rat assessed as parent compound level in blood at 10 mg/kg, po after 8 hrs; type: ADME, organism-based; design: dose 10 mg/kg, route oral; conditions: read-out: Drug metabolism
Method in brief: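 Male Sprague-Dawley rats were given a 10 mg/kg oral dose. Parent and metabolite concentrations were measured in whole blood and brain over time, including 8 h postdose.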

PXR = target: T1, PXR (Homo sapiens, UniProt O75469); test: Activation of PXR at 10 uM relative to control; conditions: read-out: max activation
T1 sequence (O75469 whole entry): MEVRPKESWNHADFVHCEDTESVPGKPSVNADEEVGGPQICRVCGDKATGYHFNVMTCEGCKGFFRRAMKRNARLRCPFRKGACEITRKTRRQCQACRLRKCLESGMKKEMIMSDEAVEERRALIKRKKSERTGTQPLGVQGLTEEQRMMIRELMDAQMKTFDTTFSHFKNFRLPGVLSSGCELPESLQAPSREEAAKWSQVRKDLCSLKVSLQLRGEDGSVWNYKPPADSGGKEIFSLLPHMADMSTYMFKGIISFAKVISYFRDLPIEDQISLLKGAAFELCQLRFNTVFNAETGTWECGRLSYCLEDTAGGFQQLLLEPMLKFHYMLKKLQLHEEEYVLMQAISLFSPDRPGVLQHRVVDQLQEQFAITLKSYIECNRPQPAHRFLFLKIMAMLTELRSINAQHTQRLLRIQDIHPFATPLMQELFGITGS

[3] = target: T2, Nuclear receptor subfamily 1 group I member 2 (Homo sapiens, UniProt O75469); test: Activation of PXR
T2 sequence (O75469 whole entry): T1 sequence (O75469 whole entry)
Method in brief: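 PXR activation read as EC50, with maximal activation given as % at 10 μM.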

Cytochrome P450 3A4 = Cytochrome P450 3A4 (Homo sapiens, UniProt P08684); test: Inhibition of CYP3A4; type: ADME
Chain of Cytochrome P450 3A4 (P08684 whole entry): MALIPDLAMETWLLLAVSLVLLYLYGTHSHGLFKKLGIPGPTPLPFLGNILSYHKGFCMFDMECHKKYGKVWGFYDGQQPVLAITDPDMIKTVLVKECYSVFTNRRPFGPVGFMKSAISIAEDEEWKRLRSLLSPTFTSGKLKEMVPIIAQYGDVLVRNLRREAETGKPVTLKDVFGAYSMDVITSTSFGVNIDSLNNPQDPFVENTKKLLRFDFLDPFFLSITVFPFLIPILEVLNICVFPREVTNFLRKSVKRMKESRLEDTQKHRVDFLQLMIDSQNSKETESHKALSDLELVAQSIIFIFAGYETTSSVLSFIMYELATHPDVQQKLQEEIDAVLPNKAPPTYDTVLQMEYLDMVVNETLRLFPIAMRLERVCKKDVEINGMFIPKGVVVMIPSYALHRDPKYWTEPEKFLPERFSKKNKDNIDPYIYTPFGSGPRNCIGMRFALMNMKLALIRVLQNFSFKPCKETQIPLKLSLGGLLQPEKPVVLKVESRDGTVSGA

[4] = Plasma concentration in vagotomized dog at 1 mg/kg, iv after 30 mins; type: ADME, organism-based, Canis lupus familiaris; design: dose 1 mg/kg, route intravenous
Method in brief: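 Anesthetized, vagotomized dogs; intravenous infusion in sequential rising doses of 1, 3 and 10 mg/kg (cumulative); plasma exposure sampled at indicated time points, n = 3.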

Canis familiaris [5] = test: Cardiotoxicity in vagotomized dog assessed as QTc interval at 1 to 10 mg/kg, iv up to 90 mins; type: toxicity, organism-based, Canis lupus familiaris; design: dose 1-10 mg/kg, route intravenous; conditions: in vivo, 1.5 h
Method in brief: (§1)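 Anesthetized, vagotomized dogs received an intravenous infusion in sequential rising cumulative doses of 1, 3 and 10 mg/kg. MAP, HR, QRS, PR and QTc were monitored, with plasma exposure sampled at the indicated time points (n = 3).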

Canis familiaris [6] = test: Cardiotoxicity in vagotomized dog assessed as QRS interval at 1 to 10 mg/kg, iv up to 90 mins; type: toxicity, organism-based, Canis lupus familiaris; design: dose 1-10 mg/kg, route intravenous; conditions: in vivo, 1.5 h; method in brief: as §1
Rattus norvegicus [7] = test: Neurotoxicity in rat assessed as motor coordination at 100 mg/kg, po after 3 hrs; type: toxicity, organism-based; design: dose 100 mg/kg, route oral; conditions: in vivo
Method in brief: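 Rats were dosed orally at 100 mg/kg, motor coordination was tested on a rota-rod 3 h later, and plasma and brain exposure were then measured.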

Mus musculus = test: Antinociceptive activity in Cav2.2 expressing wild type mouse assessed as reversal of complete Freund's adjuvant-induced pain at 30 mg/kg, po after 2 hrs; type: functional
[8] = Plasma concentration in rat SNL neuropathic pain model at 10 mg/kg, po after 3 hrs; type: ADME, organism-based; design: dose 10 mg/kg, route oral
Method in brief: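 Rats with spinal nerve ligation; separate SNL-treated rats given single oral 10 mg/kg dose; plasma exposure measured 3 h postdose.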

Rattus norvegicus [9] = test: Antinociceptive activity in rat assessed as reversal of complete Freund's adjuvant-induced pain at 10 mg/kg, po after 3 hrs; type: functional
Method in brief: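 Rats had complete Freund's adjuvant-induced inflammatory pain and got oral dosing. Allodynia was read at 1 and 3 h postdose. Percent reversal per rat = (postdose − predose)/(preinjury − predose). Groups had at least six animals, reported as mean + SEM.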

Rattus norvegicus [10] = test: Analgesic activity in rat SNL neuropathic pain model assessed as reversal of mechanical allodynia at 10 mg/kg, po after 1 hr; type: functional
Rattus norvegicus [11] = test: Analgesic activity in po dosed rat SNL neuropathic pain model assessed as reversal of mechanical allodynia after 1 to 24 hrs; type: functional, organism-based
[12] = target: Voltage-dependent N-type calcium channel subunit alpha-1B (Homo sapiens, UniProt Q00975); test: Inhibition of human Cav2.2 expressed CBK cells assessed as inhibition of channel current at 3 uM at holding membrane potential -40 mV by conventional patch clamp electrophysiology assay
Method in brief: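 Cav2.2 current block was measured at a depolarized (−40 mV) or hyperpolarized (−90 mV) potential. At −40 mV, n = 2, 3, 4 and 1 at 0.3, 1, 3 and 10 μM. At −90 mV, n = 4 and 6 at 3 and 10 μM. Values are mean ± SEM.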

Rattus norvegicus [13] = test: Dose normalized AUC in rat at 3 mg/kg, po and 1 mg/kg, iv; type: ADME, organism-based; conditions: in vivo
Method in brief: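 Rat pharmacokinetics from iv and po arms: 0.6 mg/kg iv with 1.8 mg/kg po, or 1 mg/kg iv with 3 mg/kg po. AUC was normalized to po dose (μM·h·kg/mg). Clearance (mL/min/kg) and half-life come from the iv arm, and F% is oral bioavailability.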

Cav1.2 = Cav1.2 (Homo sapiens, UniProt Q13936); test: Inhibition of Cav1.2 assessed as inhibition of calcium flux at 3 uM by cell based FLIPR assay
Chain of Cav1.2 (Q13936 whole entry): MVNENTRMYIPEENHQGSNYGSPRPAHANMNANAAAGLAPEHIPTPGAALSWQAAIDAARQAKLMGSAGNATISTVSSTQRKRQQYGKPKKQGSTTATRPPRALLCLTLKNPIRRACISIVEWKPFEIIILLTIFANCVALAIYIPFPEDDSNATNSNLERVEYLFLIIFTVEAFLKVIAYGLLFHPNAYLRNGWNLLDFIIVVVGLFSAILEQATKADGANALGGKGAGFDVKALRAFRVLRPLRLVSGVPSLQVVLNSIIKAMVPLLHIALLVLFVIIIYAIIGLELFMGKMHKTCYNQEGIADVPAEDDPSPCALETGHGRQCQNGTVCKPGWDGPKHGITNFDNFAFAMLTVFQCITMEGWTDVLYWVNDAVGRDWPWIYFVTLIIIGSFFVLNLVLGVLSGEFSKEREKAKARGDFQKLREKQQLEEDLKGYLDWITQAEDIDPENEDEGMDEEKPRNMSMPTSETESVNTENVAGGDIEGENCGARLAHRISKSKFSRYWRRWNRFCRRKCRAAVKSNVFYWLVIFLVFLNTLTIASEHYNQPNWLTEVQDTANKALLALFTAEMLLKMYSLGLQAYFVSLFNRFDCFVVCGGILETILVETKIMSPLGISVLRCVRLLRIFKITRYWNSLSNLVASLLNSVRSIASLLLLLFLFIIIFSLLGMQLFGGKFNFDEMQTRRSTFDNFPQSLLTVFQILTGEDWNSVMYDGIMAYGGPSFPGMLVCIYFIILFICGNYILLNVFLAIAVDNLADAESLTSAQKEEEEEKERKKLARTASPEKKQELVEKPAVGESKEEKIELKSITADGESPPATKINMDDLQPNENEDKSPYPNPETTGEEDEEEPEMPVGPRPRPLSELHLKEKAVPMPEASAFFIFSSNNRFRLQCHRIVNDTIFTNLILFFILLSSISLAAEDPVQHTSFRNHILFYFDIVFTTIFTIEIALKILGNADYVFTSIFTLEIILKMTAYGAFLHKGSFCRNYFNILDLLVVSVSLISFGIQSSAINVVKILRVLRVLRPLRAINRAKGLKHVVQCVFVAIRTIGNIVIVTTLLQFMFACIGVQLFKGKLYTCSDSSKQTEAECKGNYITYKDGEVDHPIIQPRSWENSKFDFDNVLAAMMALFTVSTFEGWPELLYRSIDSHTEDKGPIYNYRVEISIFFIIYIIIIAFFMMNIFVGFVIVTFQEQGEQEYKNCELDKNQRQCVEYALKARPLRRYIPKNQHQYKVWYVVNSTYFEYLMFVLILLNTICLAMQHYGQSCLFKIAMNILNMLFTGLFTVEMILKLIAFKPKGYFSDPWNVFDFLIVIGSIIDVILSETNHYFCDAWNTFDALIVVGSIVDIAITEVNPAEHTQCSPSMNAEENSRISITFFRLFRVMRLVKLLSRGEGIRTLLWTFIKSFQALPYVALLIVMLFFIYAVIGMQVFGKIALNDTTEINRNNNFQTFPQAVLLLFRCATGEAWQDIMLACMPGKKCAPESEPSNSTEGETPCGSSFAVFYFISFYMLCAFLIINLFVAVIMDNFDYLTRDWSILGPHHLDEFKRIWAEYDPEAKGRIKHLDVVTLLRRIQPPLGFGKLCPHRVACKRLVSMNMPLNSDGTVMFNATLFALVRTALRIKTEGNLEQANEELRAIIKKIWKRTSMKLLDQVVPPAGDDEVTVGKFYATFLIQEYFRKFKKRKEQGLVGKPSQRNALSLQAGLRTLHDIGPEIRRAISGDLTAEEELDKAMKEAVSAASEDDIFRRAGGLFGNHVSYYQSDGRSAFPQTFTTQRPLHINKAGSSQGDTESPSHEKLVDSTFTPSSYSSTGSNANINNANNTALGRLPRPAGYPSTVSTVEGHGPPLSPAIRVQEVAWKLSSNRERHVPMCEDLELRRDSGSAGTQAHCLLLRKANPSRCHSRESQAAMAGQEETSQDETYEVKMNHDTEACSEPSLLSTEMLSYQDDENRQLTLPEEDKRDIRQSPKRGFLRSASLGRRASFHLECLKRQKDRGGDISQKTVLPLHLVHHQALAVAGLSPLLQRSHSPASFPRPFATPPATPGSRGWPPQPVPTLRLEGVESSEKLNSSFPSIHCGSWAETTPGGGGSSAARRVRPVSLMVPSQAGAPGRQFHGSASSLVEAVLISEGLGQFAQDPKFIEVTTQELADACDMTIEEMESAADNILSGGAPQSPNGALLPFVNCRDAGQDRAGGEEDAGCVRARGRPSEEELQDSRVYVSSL
Method in brief: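 Cav1.2 counterscreen using a related calcium-influx FLIPR assay, run as % inhibition at single concentrations or as a titration.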

hERG = hERG (Homo sapiens, UniProt Q12809); test: Displacement of [35S]-MK-0499 from human ERG at 1 uM; conditions: probe [35S]-MK-0499
Chain of hERG (Q12809 whole entry): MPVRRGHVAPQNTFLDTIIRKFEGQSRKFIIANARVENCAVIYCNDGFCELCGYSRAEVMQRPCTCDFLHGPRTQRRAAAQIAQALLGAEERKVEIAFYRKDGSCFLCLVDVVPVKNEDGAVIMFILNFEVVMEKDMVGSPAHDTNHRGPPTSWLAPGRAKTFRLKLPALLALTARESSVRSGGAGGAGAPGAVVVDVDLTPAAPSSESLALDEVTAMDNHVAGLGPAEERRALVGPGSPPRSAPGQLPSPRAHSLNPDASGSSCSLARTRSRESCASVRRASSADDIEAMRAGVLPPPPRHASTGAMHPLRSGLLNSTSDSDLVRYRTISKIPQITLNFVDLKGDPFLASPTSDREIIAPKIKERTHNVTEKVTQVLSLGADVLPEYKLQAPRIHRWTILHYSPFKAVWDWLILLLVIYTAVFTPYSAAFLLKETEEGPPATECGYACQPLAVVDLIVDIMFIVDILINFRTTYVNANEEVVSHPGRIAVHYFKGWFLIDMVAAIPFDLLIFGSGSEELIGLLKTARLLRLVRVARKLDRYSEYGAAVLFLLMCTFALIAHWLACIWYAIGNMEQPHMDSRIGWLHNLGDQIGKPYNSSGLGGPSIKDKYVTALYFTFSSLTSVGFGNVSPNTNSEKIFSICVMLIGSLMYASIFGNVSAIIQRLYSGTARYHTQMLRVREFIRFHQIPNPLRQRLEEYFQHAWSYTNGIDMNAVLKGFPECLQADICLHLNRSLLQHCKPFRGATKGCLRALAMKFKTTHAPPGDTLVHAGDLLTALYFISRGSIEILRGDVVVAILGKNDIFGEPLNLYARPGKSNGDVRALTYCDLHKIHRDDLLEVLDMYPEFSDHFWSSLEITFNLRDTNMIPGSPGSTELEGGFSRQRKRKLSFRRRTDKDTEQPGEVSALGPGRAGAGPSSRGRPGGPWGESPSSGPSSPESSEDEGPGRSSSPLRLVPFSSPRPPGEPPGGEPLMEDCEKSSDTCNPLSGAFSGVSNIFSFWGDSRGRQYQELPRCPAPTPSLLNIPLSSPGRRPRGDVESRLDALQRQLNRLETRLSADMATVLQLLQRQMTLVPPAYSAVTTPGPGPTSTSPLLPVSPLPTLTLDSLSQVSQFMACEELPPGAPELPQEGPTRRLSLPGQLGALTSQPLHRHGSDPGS
Method in brief: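 hERG binding was measured as displacement of 35S-labeled MK-0499 at single test concentrations.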

Tmax [1]: 1.7 h
Drug metabolism (Liver microsomes): Active
concentration at 8 h [2]: 310 nM
Emax at 10 µM (PXR): 124%
EC50 [3]: 0.43 µM
IC50 (Cytochrome P450 3A4): 5.1 µM
concentration at 0.5 h [4]: 1960 nM
concentration at 3 h [8]: 1260 nM
inhibition [12]: 84%
AUC/dose (Rattus norvegicus [13]): 0.86 µM·kg·h/mg
SMILES: CS(=O)(=O)c1ccc(F)cc1C(=O)N1CCC(N(C2CC2)S(=O)(=O)c2cccc(C(F)(F)F)c2)CC1
Activity (Canis familiaris [5]): Non-toxic
Activity (Canis familiaris [6]): Non-toxic
Activity (Rattus norvegicus [7]): Non-toxic
Activity (Mus musculus): 35%
Activity (Rattus norvegicus [9]): 49%
Activity (Rattus norvegicus [10]): 45%
Activity (Rattus norvegicus [11]): Dose-dependent effect
inhibition at 3 µM (Cav1.2): 34%
inhibition at 1 µM (hERG): 1.6%
